Measurements collected from several papers.
Each line is one published result; the experiments were not run side by side.
Observed: cell growth or viability

SMILES	cell line	technique	tested at	time	quantity	value
CC(C)(CO)Cn1nc(-c2ccc3cc(OC4CC4)ccc3c2)c2c(N)ncnc21	CRL8155	–	–	–	GI50	> 10 µM
CCCNc1ccnc(Nc2cccc(-c3cccnc3)c2)n1	MV4-11	ATP luminescence	–	72 h	EC50	0.138 µM
Cc1cc2c(cc1N1C(=O)c3cccc4c(CCCO)ccc(c34)C1=O)n(C)c(=O)n2C (racemic)	769-P	resazurin	–	–	GI50	3.21 µM
CC1(C)C(=O)NC2=C1C(=O)C(=O)c1ccccc12	HN-6	–	–	72 h	IC50	> 20 µM
COC(C)(C)CCC[C@](C)(O)[C@H]1CC[C@]2(C)[C@@H]1[C@H](O)C[C@@H]1[C@@]3(C)CC[C@H](O)C(C)(C)[C@@H]3CC[C@]12C	BEAS-2B	MTT	–	72 h	IC20	4.46 µM
C[C@H](Nc1ccnc(Nc2cccc(-c3cccnc3)c2)n1)C(=O)O	MV4-11	ATP luminescence	–	72 h	EC50	> 8 µM
N#Cc1ccc(COC[C@H]2O[C@@H](n3c(NCc4ccc(Cl)c(Cl)c4)nc4c(N)ncnc43)[C@H](O)[C@@H]2O)cc1	HN-6	–	–	72 h	IC50	4.86 µM
COC(=O)c1cccc(-c2cccc(Nc3nccc(NC(C)C)n3)c2)c1	MV4-11	ATP luminescence	–	72 h	EC50	4.89 µM
CCCCCCCCCCCCCCCCOP(=O)([O-])OCC[N+](C)(C)C	human Fibroblast	MTS	20 µM	24 h	inhibition	46.2%
c1ccc(-c2cccc(Nc3nccc(NC4CCCCC4)n3)c2)cc1	MV4-11	ATP luminescence	–	72 h	EC50	> 4 µM
COc1cc(-c2ccc(-c3ccc(C(=N)N)nc3)s2)cc(OC)c1OC	LOX IMVI	SRB	–	–	GI50	1.87 µM
CCOC(=O)c1c(C)ncn1CC(c1cn(C)c2ccc([N+](=O)[O-])cc12)c1cn(C)c2ccc([N+](=O)[O-])cc12	human Fibroblast	MTS	20 µM	24 h	inhibition	21.1%
Cn1nnc2c(C(N)=O)ncn2c1=O	SGC-7901	–	–	–	EC50	> 1000 µM
CC(C)Nc1ccnc(Nc2cccc(C(C)(C)C)c2)n1	MV4-11	ATP luminescence	–	72 h	EC50	> 13 µM
Cc1cn(CC(c2cn(C)c3ccccc23)c2cn(C)c3ccccc23)nn1	human Fibroblast	MTS	20 µM	24 h	inhibition	17.1%
COC(=O)c1cccc(-c2cccc(Nc3nccc(NC4CCCCC4)n3)c2)c1	MV4-11	ATP luminescence	–	72 h	EC50	7.59 µM
CC(C)=CCC[C@](C)(O)[C@H]1CC[C@]2(C)[C@@H]1[C@H](O)C[C@@H]1[C@@]3(C)CC[C@H](O[C@@H]4O[C@H](CO)[C@@H](O)[C@H](O)[C@H]4O[C@@H]4O[C@H](CO)[C@@H](O)[C@H](O)[C@H]4O)C(C)(C)[C@@H]3CC[C@]12C	BEAS-2B	MTT	–	72 h	IC80	> 100 µM
COC(=O)c1c(C)ncn1CC(c1c[nH]c2ccccc12)c1c[nH]c2ccccc12	human Fibroblast	MTS	20 µM	24 h	inhibition	12%
COc1ccc(-c2ccc(-c3ccc(C(=N)N)nc3)s2)cc1	LOX IMVI	SRB	–	–	GI50	1.88 µM
